# Values without a mark were called inactive. Calls of active or inactive are those of the source.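 Rule for the calls: active = GFP response vs DMSO above 150% with enough events counted; inconclusive = fewer than 70 events counted for a yeast strain; inactive = the rest.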
# Assay: yeast TOR reporter LAP4-GFP retest – cell-based, third cherry pick, flow cytometry, confirmation (AID 504338);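 note: ratio to plate DMSO wells so 100% equals DMSO level rather than 0%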
# Conditions: S. cerevisiae LAP4-GFP strain, 3 h, at 10 µM, stronger effect = higher value
# Procedure, shortened: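 material = yeast LAP4-GFP strain | medium = synthetic complete growth medium for yeast | doses = 10 µM, one concentration | schedule = compound exposure for 3 h at 30 °C | signal = flow cytometric GFP fluorescence | read-out basis = percent of mean DMSO-control median fluorescence | control set = rapamycin 400 ng/mL as positive control, DMSO wells as reference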
row,SMILES,GFP response vs DMSO
1,CC(=O)C(CC(=O)N1CCCC1)C(=O)Nc1ccc(Cl)cc1 (centres undefined),108%
2,Cc1ccc(C(=O)/C=C/Nc2cccc(O)c2)cc1,117%
3,CNc1nc(N)c([N+](=O)[O-])c(Nc2cccc(Cl)c2)n1,131%
4,CC1=CN2C(=N)/C(=C/c3ccco3)C(=O)N=C2S1,101%
5,NC(=O)c1ccnc2c(O)cccc12,101%
6,COc1cc(=O)n(C)c2c(O)cccc12,101%
7,COCC(C)NC(=O)CCS(=O)(=O)c1nc(-c2ccc(OC)cc2)cc(C(F)(F)F)n1 (centres undefined),104%
8,COc1ccccc1-c1cc(C(F)(F)F)nc(S(C)(=O)=O)n1,128%
9,Brc1ccc2ncnc(NCc3ccccc3)c2c1,107%
10,COc1ccc(N/C(C)=C/C(=O)c2ccccc2)cc1,104%
11,Cc1cccc(Nc2cc(=O)[nH]c(=O)[nH]2)c1,106%
12,C/C(=C\C(=O)c1ccc(C)cc1)Nc1cccc(O)c1,106%
13,COc1cccc(NC(=O)CC(C)=O)c1,101%
14,O=C(Nc1cccc(Cl)c1)ON=C1c2ccccc2-c2ccccc21,107%
15,CCN(CC)C(=O)Oc1ccnc2cc(Cl)ccc12,101%
16,O=C(/C=C/Nc1cccc(O)c1)c1ccccc1,111%
17,CCCCC(=O)NCCc1cc2c(OC)ccc(OC)c2[nH]c1=O,108%
18,Cc1cccc(Nc2cc(=O)[nH]c(=O)[nH]2)c1C,101%
19,Cc1ccc(NN2C(=O)C=C(c3ccccc3)C2=O)cc1,138%
20,Nc1c(C(=O)O)ccc2c1C(=O)c1ccccc1C2=O,115%

row,SMILES,GFP response vs DMSO
1,OCc1ccc(O)c2ncccc12,101%
2,COc1ccc(N/C=C/C(=O)c2ccc(Cl)cc2)cc1,110%
3,COC(=O)c1cc(=O)c2cccc(OC)c2[nH]1,101%
4,COC1=C/C(=C/c2c(N)n3cc(C)sc3nc2=O)C=CC1=O,110%
5,Oc1ccc(Cl)c2cccnc12,110%
6,Nc1cccc2c1C(=O)c1ccc(Cl)cc1C2=O,100%
7,C=CCNc1ncnc2ccccc12,103%
8,COC(=O)COc1c(Cl)cc(Cl)c2ccc(C)nc12,107%
9,O=c1cc(C(F)(F)F)[nH]c2c(OC(F)(F)F)cccc12,98.6%
10,O=C(O)c1ccc2cccc(O)c2n1,100%
11,Cn1cccc1C(=O)Nc1nc(-c2ccccn2)cs1,114%
12,Cc1nc2c(O)cccc2cc1CO,101%
13,COc1ccc(NC(=O)O/N=C2/CCCc3ccc(OC)cc32)cc1,107%
14,CC1=CN2C(=N)/C(=C/c3ccc(C)o3)C(=O)N=C2S1,104%
15,Cc1cc(C)c2ccc(C(=O)O)nc2c1O,107%
16,Cc1cccc(N/C=C/C(=O)c2ccc(Cl)cc2)c1,110%
17,Cc1ccc(-c2cc(C(F)F)nc(S(C)(=O)=O)n2)cc1,114%
18,CC1=CN2C(=N)/C(=C/c3ccc([N+](=O)[O-])o3)C(=O)N=C2S1,3330% (active)
19,Cc1cc(C)c2ccc(N)nc2c1O,97.2%

# Source: PubChem BioAssay AID504338 (NMMLSC, 2011)
